In one experiment the test system is Streptococcus pneumoniae. Put plainly: Antibacterial activity against Streptococcus pneumoniae. It counts as functional. The gist of the method:
(§1)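 MIC against respiratory-tract-infection pathogens: Gram-positive S. pneumoniae and Gram-negative H. influenzae and M. catarrhalis. Where more than one strain was tested, the MIC is given as a range across strains. The minimum number of strains was 3 for H. influenzae and 1 for M. catarrhalis.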

The next experiment concerns Haemophilus influenzae. Put plainly: Antibacterial activity against Haemophilus influenzae. It counts as functional. The gist of the method:
as §1

The next experiment deals with T1, Peptide deformylase (Escherichia coli, UniProt Q9JN24).
T1 sequence (Q9JN24 whole entry): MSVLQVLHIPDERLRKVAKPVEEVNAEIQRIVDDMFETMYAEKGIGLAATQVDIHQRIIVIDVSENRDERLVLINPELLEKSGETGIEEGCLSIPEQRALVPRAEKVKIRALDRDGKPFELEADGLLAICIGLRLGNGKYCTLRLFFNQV
Put plainly: Inhibition of Escherichia coli nickel containing peptide deformylase.

Another experiment deals with Moraxella catarrhalis. Description: Antibacterial activity against Moraxella catarrhalis. It counts as functional. The essentials: as §1
The target of experiment [1] is T2, Peptide deformylase (Escherichia coli) (UniProt Q9JN24).
T2 sequence (whole entry): T1 sequence (Q9JN24 whole entry)
Description: Inhibition of Escherichia coli nickel containing peptide deformylase at 1 uM.

34 molecules from ChEMBL document CHEMBL1795242, “Peptidomimetic inhibitors of bacterial peptide deformylase” (Bioorg Med Chem Lett, 2011) can be followed below.

In brackets after ≈: the same amount, converted by molar mass. Some results are limits rather than exact numbers.

By IC50 is commonly meant the midpoint of a concentration-inhibition curve. Consider `O=C(C[C@@H](CC1CCCC1)C(=O)N1CCCCN1C(=O)Nc1ccccc1)NO`, for which the MIC against Streptococcus pneumoniae is 4 µg/mL (≈ 9.94 µM); against Haemophilus influenzae, 1 µg/mL (≈ 2.48 µM). Further, the IC50 against Peptide deformylase amounted to 20 nM.
For the molecule `O=CN(O)C[C@@H](CC1CCCC1)C(=O)N1CCCN1C(=O)c1ccco1`, the MIC with Streptococcus pneumoniae is 4 µg/mL (≈ 11 µM); against Haemophilus influenzae it was under 0.125 µg/mL; in the experiment on Moraxella catarrhalis, under 0.125 µg/mL. At Peptide deformylase, this molecule showed an IC50 of 30 nM.
Take `O=CN(O)C[C@@H](CC1CCCC1)C(=O)N1CCCCN1C(=O)c1ccccc1`: the MIC came to 0.5 µg/mL (≈ 1.29 µM) against Streptococcus pneumoniae and 1 µg/mL (≈ 2.58 µM) against Haemophilus influenzae. For the same molecule, the IC50 against Peptide deformylase amounted to 500 nM.
Regarding `O=CN(O)C[C@@H](CC1CCCC1)C(=O)N1CCCCN1C(=O)Nc1ccccc1`, the figures for the MIC with Streptococcus pneumoniae and in the experiment on Haemophilus influenzae were 2 µg/mL (≈ 4.97 µM) and under 0.125 µg/mL, respectively. Further, half-maximal inhibition on Peptide deformylase (IC50) was put at 20 nM.
In the case of `COc1ccccc1NC(=O)N1CCCN1C(=O)[C@H](CC1CCCC1)CN(O)C=O`, the figures for the MIC in the experiment with Streptococcus pneumoniae, against Haemophilus influenzae and against Moraxella catarrhalis were 8 µg/mL (≈ 19.1 µM), 1 µg/mL (≈ 2.39 µM) and 0.25 µg/mL (≈ 0.597 µM), respectively. The molecule further registered an IC50 against Peptide deformylase of 7 nM.
For the molecule `O=CN(O)C[C@@H](CC1CCCC1)C(=O)N1CCCCN1C(=O)Cc1ccccc1`, the MIC was determined as 0.5 µg/mL (≈ 1.25 µM) against Streptococcus pneumoniae and 0.25 µg/mL (≈ 0.623 µM) against Haemophilus influenzae. The molecule also came in with an IC50 on Peptide deformylase of 60 nM.
Take `O=CN(O)C[C@@H](CC1CCCC1)C(=O)N1CCCN1C(=O)c1ccccc1`: the MIC in the experiment on Haemophilus influenzae turned out to be 2 µg/mL (≈ 5.36 µM). At Peptide deformylase, this molecule came in with a half-inhibitory concentration (IC50) of 70 nM.
As for `CC(C)(C)OC(=O)N1CCCCN1C(=O)[C@H](CC1CCCC1)CN(O)C=O`, the MIC in the experiment on Streptococcus pneumoniae came to 4 µg/mL (≈ 10.4 µM); in the experiment on Haemophilus influenzae, 1 µg/mL (≈ 2.61 µM). Further, inhibition at Peptide deformylase was half-maximal at 9 nM (IC50).
Regarding `O=CN(O)C[C@@H](CC1CCCC1)C(=O)N1CCCCN1C(=O)Nc1ccc(C(F)(F)F)cc1`, in the experiment with Haemophilus influenzae, the MIC came to 0.25 µg/mL (≈ 0.531 µM). Also, on Peptide deformylase, the IC50 came to 9 nM.
For the molecule `O=CN(O)C[C@@H](CC1CCCC1)C(=O)N1CCCCN1C(=O)c1ccncc1`, the MIC with Streptococcus pneumoniae and with Haemophilus influenzae was 2 µg/mL (≈ 5.15 µM) each time. At Peptide deformylase, this molecule had an IC50 of 300 nM.
`O=CN(O)C[C@@H](CC1CCCC1)C(=O)N1CCCN1C(=O)c1ccc(F)cc1`: the MIC in the experiment on Haemophilus influenzae stood at 4 µg/mL (≈ 10.2 µM). This molecule returned an IC50 against Peptide deformylase of 20 nM.
For `O=CN(O)C[C@@H](CC1CCCC1)C(=O)N1CCCN1C(=O)C1CCCCC1`, in that order: 4 µg/mL (≈ 10.5 µM) and 40 nM.
Take `COc1ccccc1NC(=O)N1CCCCN1C(=O)[C@H](CC1CCCC1)CN(O)C=O`: the MIC in the experiment with Streptococcus pneumoniae was determined as 4 µg/mL (≈ 9.25 µM); in the experiment on Haemophilus influenzae, 0.5 µg/mL (≈ 1.16 µM). Besides, the midpoint of inhibition against Peptide deformylase, the IC50, lay at 10 nM.
As to `O=CN(O)C[C@@H](CC1CCCC1)C(=O)N1CCCCN1C(=O)c1ccco1`, the MIC against Streptococcus pneumoniae is 0.5 µg/mL (≈ 1.32 µM); against Haemophilus influenzae it was under 0.125 µg/mL; with Moraxella catarrhalis it was under 0.125 µg/mL. The molecule also returned an IC50 against Peptide deformylase of 5 nM.
As for `O=CN(O)C[C@@H](CC1CCCC1)C(=O)N1CCCN1C(=O)Nc1ccccc1`, the results for the MIC in the experiment with Streptococcus pneumoniae and in the experiment with Haemophilus influenzae were 4 µg/mL (≈ 10.3 µM) and under 0.125 µg/mL, respectively. At Peptide deformylase, this molecule had an IC50 of 10 nM.
For `COc1cccc(NC(=O)N2CCCCN2C(=O)[C@H](CC2CCCC2)CN(O)C=O)c1`, the results for the MIC in the experiment on Streptococcus pneumoniae and against Haemophilus influenzae were 2 µg/mL (≈ 4.62 µM) and under 0.125 µg/mL, respectively. Further, the IC50 on Peptide deformylase was 20 nM.
For `O=CN(O)C[C@@H](CC1CCCC1)C(=O)N1CCCN1C(=O)Nc1ccc(F)cc1`, in that order: 8 µg/mL (≈ 19.7 µM), under 0.125 µg/mL and 10 nM.
With `O=CN(O)C[C@@H](CC1CCCC1)C(=O)N1CCCCN1C(=O)Nc1ccc(F)cc1`, the MIC in the experiment with Streptococcus pneumoniae was 4 µg/mL (≈ 9.51 µM); in the experiment with Haemophilus influenzae, under 0.125 µg/mL. Moreover, inhibition on Peptide deformylase was half-maximal at 10 nM (IC50).
For `O=C(C[C@@H](CC1CCCC1)C(=O)N1CCCCN1C(=O)c1ccco1)NO`, the figures for the MIC in the experiment with Streptococcus pneumoniae, with Haemophilus influenzae and in the experiment on Moraxella catarrhalis were 2 µg/mL (≈ 5.3 µM), 0.06 µg/mL (≈ 0.159 µM) and 0.06 µg/mL (≈ 0.159 µM), respectively. The molecule further registered an IC50 on Peptide deformylase of 8 nM.
As for `O=CN(O)C[C@@H](CC1CCCC1)C(=O)N1CCCN1C(=O)Cc1ccccc1`, the MIC with Streptococcus pneumoniae stood at 4 µg/mL (≈ 10.3 µM); in the experiment on Haemophilus influenzae, 2 µg/mL (≈ 5.16 µM). Also, the IC50 against Peptide deformylase was determined as 30 nM.
On to `COCC(=O)N1CCCN1C(=O)[C@H](CC1CCCC1)CN(O)C=O`, for which the MIC against Haemophilus influenzae turned out to be 1 µg/mL (≈ 2.93 µM). Moreover, the IC50 against Peptide deformylase was 60 nM.
For the molecule `O=CN(O)C[C@@H](CC1CCCC1)C(=O)N1CCCCN1C(=O)c1ccc(F)cc1`, the MIC with Streptococcus pneumoniae and against Haemophilus influenzae was 0.5 µg/mL (≈ 1.23 µM) in each case. Besides, half-maximal inhibition at Peptide deformylase (IC50) required 60 nM.
`O=CN(O)C[C@@H](CC1CCCC1)C(=O)N1CCCN1C(=O)c1ccncc1`: the MIC against Streptococcus pneumoniae worked out at 16 µg/mL (≈ 42.7 µM); in the experiment with Haemophilus influenzae it was 2 µg/mL (≈ 5.34 µM). Also, inhibition against Peptide deformylase was half-maximal at 60 nM (IC50).
`O=CN(O)C[C@@H](CC1CCCC1)C(=O)N1CCCN1C(=O)Nc1ccc(C(F)(F)F)cc1`: the figures for the MIC with Streptococcus pneumoniae, in the experiment on Haemophilus influenzae and in the experiment on Moraxella catarrhalis were 2 µg/mL (≈ 4.38 µM), 2 µg/mL (≈ 4.38 µM) and 0.06 µg/mL (≈ 0.131 µM), respectively. On Peptide deformylase, half-maximal inhibition (IC50) required 30 nM.
Consider `COc1ccc(C(=O)N2CCCN2C(=O)[C@H](CC2CCCC2)CN(O)C=O)cc1`, for which the results for the MIC in the experiment on Streptococcus pneumoniae and in the experiment on Haemophilus influenzae were 4 µg/mL (≈ 9.91 µM) and 16 µg/mL (≈ 39.7 µM), respectively. This molecule gave an IC50 against Peptide deformylase of 50 nM.
As for `COc1ccc(C(=O)N2CCCCN2C(=O)[C@H](CC2CCCC2)CN(O)C=O)cc1`, the MIC in the experiment on Streptococcus pneumoniae came out at 0.5 µg/mL (≈ 1.2 µM); in the experiment with Haemophilus influenzae, 1 µg/mL (≈ 2.4 µM). This molecule gave a half-maximal inhibitory concentration (IC50) on Peptide deformylase of 100 nM.
For `CC(C)(C)OC(=O)N1CCCN1C(=O)[C@H](CC1CCCC1)CN(O)C=O`, the MIC in the experiment with Streptococcus pneumoniae was 8 µg/mL (≈ 21.7 µM); with Haemophilus influenzae, 0.5 µg/mL (≈ 1.35 µM); in the experiment with Moraxella catarrhalis, under 0.125 µg/mL. Further, inhibition against Peptide deformylase was half-maximal at 30 nM (IC50).
As to `COc1cccc(NC(=O)N2CCCN2C(=O)[C@H](CC2CCCC2)CN(O)C=O)c1`, the MIC against Streptococcus pneumoniae was 4 µg/mL (≈ 9.56 µM); in the experiment on Haemophilus influenzae, under 0.125 µg/mL. For the same molecule, the IC50 against Peptide deformylase is 10 nM.
By inhibition is commonly meant the change of the read-out against control, counted positive when it falls. Read a low inhibition as a response near the control. `O=CN(O)C[C@@H](CC1CCCC1)C(=O)N1CCCCN1C(=O)c1cccnc1` had an inhibition in experiment [1] of 40%.
As for `O=CN(O)C[C@@H](CC1CCCC1)C(=O)N1CCCCN1C(=O)C1CCCCC1`, the MIC with Streptococcus pneumoniae came to 0.5 µg/mL (≈ 1.27 µM); in the experiment with Haemophilus influenzae, 4 µg/mL (≈ 10.2 µM). The molecule further yielded an IC50 against Peptide deformylase of 200 nM.
For the molecule `O=CN(O)C[C@@H](CC1CCCC1)C(=O)N1CCCN1C(=O)c1cccnc1`, in the experiment on Haemophilus influenzae, the MIC stood at 2 µg/mL (≈ 5.34 µM). In addition, half-maximal inhibition against Peptide deformylase (IC50) required 300 nM.
The corresponding values for `O=CN(O)C[C@@H](CC1CCCC1)C(=O)N1CCCN1C(=O)c1ccoc1` are 1 µg/mL (≈ 2.75 µM) and 10 nM.
Consider `COCC(=O)N1CCCCN1C(=O)[C@H](CC1CCCC1)CN(O)C=O`, for which the MIC against Streptococcus pneumoniae is 1 µg/mL (≈ 2.81 µM); with Haemophilus influenzae, 0.25 µg/mL (≈ 0.703 µM). The molecule also came in with an IC50 against Peptide deformylase of 200 nM.
For the molecule `O=CN(O)C[C@@H](CC1CCCC1)C(=O)N1CCCCN1C(=O)c1ccoc1`, the MIC against Streptococcus pneumoniae was 0.5 µg/mL (≈ 1.32 µM); against Haemophilus influenzae, 0.125 µg/mL (≈ 0.331 µM); in the experiment on Moraxella catarrhalis, under 0.03 µg/mL. Also, half-maximal inhibition against Peptide deformylase (IC50) required 6 nM.
